Experimental data from different studies.
Effect on: enzyme activity
Mode: inhibitor
EGFR: Epidermal growth factor receptor (EGFR, Homo sapiens, UniProt P00533)
EGFR L858R/T790M: Epidermal growth factor receptor (EGFR, Homo sapiens, UniProt P00533, L858R/T790M)
EGFR C797S/L858R/T790M: Epidermal growth factor receptor (EGFR, Homo sapiens, UniProt P00533, C797S/L858R/T790M)
EGFR L858R: Epidermal growth factor receptor (EGFR, Homo sapiens, UniProt P00533, L858R)

| SMILES | target | technique | setting | IC50 |
| --- | --- | --- | --- | --- |
| O=C1c2c(O)cc(O)cc2OC(c2ccc(O)c(O)c2)C1O (centres unmarked) | EGFR | radiometric | – | 29000 nM |
| Cc1ccc(-c2csc(Nc3ccc4c(O)ncnc4c3)n2)cc1 | EGFR | ELISA | – | 8.59 nM |
| COc1cc2ncnc(NCCSc3ccc(Cl)cc3)c2cc1OC | EGFR | mobility shift | – | 320 nM |
| O=C(N/N=C/CN1CCOCC1)Nc1cc2c(Nc3ccc(F)c(Cl)c3)ncnc2cc1O[C@H]1CCOC1 | EGFR L858R/T790M | – | – | 14.3 nM |
| C=C(Cl)C(=O)Nc1cc(Nc2nc(Nc3cnn(C)c3)c3sccc3n2)c(OC)cc1N(C)CCN(C)C | EGFR | ELISA | – | 100 nM |
| Oc1ncnc2cc(Nc3nc(-c4ccc(Br)cc4)cs3)ccc12 | EGFR | ELISA | – | 4.96 nM |
| CCN(CC)C/C=N/NC(=O)Nc1cc2c(Nc3ccc(F)c(Cl)c3)ncnc2cc1O[C@H]1CCOC1 | EGFR L858R/T790M | – | – | 13.2 nM |
| C=C(Cl)C(=O)Nc1cc(Nc2nc(N3CCOCC3)c3sccc3n2)c(OC)cc1N(C)CCN(C)C | EGFR C797S/L858R/T790M | ELISA | – | > 1000 nM |
| C=CC(=O)Nc1cc(Nc2nccc(Nc3cc(Cl)c(F)cc3C(C)(C)O)n2)c(OC)cc1N1CC[C@@H](N(C)C)C1 | EGFR | – | with preincubation | 226 nM |
| C=C(Cl)C(=O)Nc1cc(Nc2nc(N3CCc4sccc4C3)c3sccc3n2)c(OC)cc1N(C)CCN(C)C | EGFR C797S/L858R/T790M | ELISA | – | > 1000 nM |
| CC(C)Cc1ccc(-c2nn(-c3ccc(S(C)(=O)=O)cc3)cc2/C=N/N=c2\[nH]c(-c3ccc([N+](=O)[O-])cc3)cs2)cc1 | EGFR L858R | – | – | 114 nM |
| COc1ccc2c(Oc3ccc4c(C(=O)Nc5ccccc5N)cccc4c3)ccnc2c1 | EGFR | – | – | > 500 nM |
| COc1cc2c(Nc3ccc(OCCCn4ccnc4[N+](=O)[O-])c(Cl)c3)ncnc2cc1OCCCN1CCOCC1 | EGFR | FRET | – | 330 nM |
| Oc1ncnc2cc(Nc3nc(-c4ccc(Cl)cc4)cs3)ccc12 | EGFR | ELISA | – | 4.81 nM |
| COc1cc2ncnc(Nc3ccc(F)c(Cl)c3)c2cc1NC(=O)N/N=C/c1cccn1CCN(C)C | EGFR L858R/T790M | – | – | 21.7 nM |
| COC(=O)/C=C/c1ccc2ncnc(Nc3cccc(C(F)(F)F)c3)c2c1 | EGFR | radiometric | – | 19.1 nM |

| SMILES | target | technique | setting | IC50 |
| --- | --- | --- | --- | --- |
| COc1ccc(-c2nn(-c3ccc(S(C)(=O)=O)cc3)cc2/C=N/N=c2\[nH]c(-c3ccc(Br)cc3)cs2)cc1 | EGFR L858R | – | – | 36 nM |
| COc1cc2ncnc(Nc3ccc(F)c(Cl)c3)c2cc1NC(=O)N/N=C/c1cccn1CCCN(C)C | EGFR L858R/T790M | – | – | 24.3 nM |
| C=CC(=O)Nc1cc(Nc2nccc(-c3cn(C4CC4)c4ccccc34)n2)c(OC)cc1N(C)CCN(C)C | Epidermal growth factor receptor (EGFR, Homo sapiens, UniProt P00533, G719D) | TR-FRET | – | 54.1 nM |
| COc1cc2ncnc(NCc3cccs3)c2cc1OC | EGFR | mobility shift | – | 35 nM |
| O=[N+]([O-])c1ccc(-c2csc(Nc3ccc4c(O)ncnc4c3)n2)cc1 | EGFR | ELISA | – | 2.93 nM |
| O=C(N/N=C/c1cccn1CCCN1CCCCC1)Nc1cc2c(Nc3ccc(F)c(Cl)c3)ncnc2cc1O[C@H]1CCOC1 | EGFR L858R/T790M | – | – | 11.4 nM |
| Oc1ncnc2cc(Nc3nc(-c4ccc(C(F)(F)F)cc4)cs3)ccc12 | EGFR | ELISA | – | 2.17 nM |
| COc1ccc(-c2nn(-c3ccc(S(C)(=O)=O)cc3)cc2C=N/N=c2\[nH]c(-c3ccc([N+](=O)[O-])cc3)cs2)cc1 | EGFR L858R/T790M | – | – | 80 nM |
| CN(C)C/C=N/NC(=O)Nc1cc2c(Nc3ccc(F)c(Cl)c3)ncnc2cc1O[C@H]1CCOC1 | EGFR L858R/T790M | – | – | 15.4 nM |
| COc1cc2c(Nc3ccc(OCCn4ccnc4[N+](=O)[O-])c(Cl)c3)ncnc2cc1OCCCN1CCOCC1 | EGFR | FRET | – | 190 nM |
| C=C(Cl)C(=O)Nc1cc(Nc2nc(Nc3cnn(C)c3)c3sccc3n2)c(OC)cc1N1CCN(C)CC1 | EGFR L858R/T790M | ELISA | – | 173 nM |
| CN1CCN(C/C=N/NC(=O)Nc2cc3c(Nc4ccc(F)c(Cl)c4)ncnc3cc2O[C@H]2CCOC2)CC1 | EGFR L858R/T790M | – | – | 11.6 nM |
| CCC(=O)Nc1cc(Nc2nc(N3CCc4sccc4C3)c3cccnc3n2)c(OC)cc1N1CCSCC1 | EGFR L858R/T790M | ELISA | – | > 1000 nM |
| OCc1ccc(Nc2ccc3ncnc(Nc4cccc(C(F)(F)F)c4)c3c2)cc1 | EGFR | radiometric | – | 8.67 nM |
| C=CC(=O)Nc1cc(Nc2nc(N3CCc4sccc4C3)c3cccnc3n2)c(OC)cc1N1CCC(N(C)C)CC1 | EGFR | ELISA | – | > 1000 nM |
| CCN(CC)CCCn1cccc1/C=N/NC(=O)Nc1cc2c(Nc3ccc(F)c(Cl)c3)ncnc2cc1O[C@H]1CCOC1 | EGFR | – | – | 0.5 nM |
